ChEMBL document CHEMBL4411266, “Triterpenoid Hydroxamates as HIF Prolyl Hydrolase Inhibitors” (J Nat Prod, 2018)
The source made the active and inactive calls. No cut-off for these calls is given here.

Assays:
[1] = molecular target: T1, Hypoxia-inducible factor prolyl hydroxylase (Homo sapiens, UniProt Q96KS0+Q9NXG6+Q9GZT9+Q9H6Z9); assay: Inhibition of PHD (unknown origin) expressed in mouse NIH/3T3 cells harboring HRE-driven luciferase gene assessed as transactivation of HIF1alpha after 6 hrs by luciferase reporter gene assay; assay type: cell-based
Outline: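 NIH-3T3 mouse cells stably carrying an EPO-HRE luciferase reporter (three HRE copies from the erythropoietin promoter) treated with compounds for 6 h. Cells then washed twice in PBS and lysed in Tris-phosphate pH 7.8 buffer with MgCl2, DTT, Triton X-100 and glycerol for 15 min at room temperature. Luciferase measured in the supernatant after centrifugation.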

[2] = molecular target: T1, Hypoxia-inducible factor prolyl hydroxylase; assay: Inhibition of PHD (unknown origin) expressed in mouse NIH/3T3 cells harboring HRE-driven luciferase gene assessed as transactivation of HIF1alpha after 6 hrs by luciferase reporter gene assay relative to deferoxamine; assay type: cell-based
Outline: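 Mouse NIH-3T3 cells with a stably transfected EPO-HRE luciferase reporter exposed to compounds for 6 h, then washed, lysed and read for luciferase in the cleared lysate. EC50 and intrinsic relative activity (IRA) were calculated relative to 150 μM deferoxamine as reference.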

[3] = molecular target: T1, Hypoxia-inducible factor prolyl hydroxylase; assay: Inhibition of PHD in HEK293T cells assessed as increase in HIF1alpha expression at 1 to 10 uM after 3 hrs by Western blot analysis; assay type: cell-based
Outline: (§1)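 HEK-293T cells treated for 3 h, with DFX (100 μM) as a reference. Cell lysates were made in Tris-HCl pH 7.5/NaCl/glycerol/NP-40 buffer with protease and phosphatase inhibitors. 30 μg protein was run on 10% SDS-PAGE, blotted to PVDF and probed for HIF-1α, PHD1, PHD2 and PHD3. Detection was by HRP secondary and chemiluminescence.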

HEK-293T [4] = assay: Effect on PHD2 expression in HEK293T cells at 1 to 10 uM after 3 hrs by Western blot analysis; assay type: ADME, cell-based; details: human; outline: as §1
HEK-293T [5] = assay: Effect on PHD1 expression in HEK293T cells at 1 to 10 uM after 3 hrs by Western blot analysis; assay type: ADME, cell-based; details: human; outline: as §1
HEK-293T [6] = assay: Effect on PHD3 expression in HEK293T cells at 1 to 10 uM after 3 hrs by Western blot analysis; assay type: ADME, cell-based; details: human; outline: as §1
[7] = molecular target: T1, Hypoxia-inducible factor prolyl hydroxylase; assay: Inhibition of PHD in HEK293T cells assessed as increase in HIF1alpha expression at 10 uM after 15 to 180 mins by Western blot analysis; assay type: cell-based
Outline: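 HEK-293T cells were stimulated over a time course and HIF-1α was followed by Western blot. Lysis was in NP-40 buffer with protease and phosphatase inhibitors. 30 μg protein was resolved on 10% SDS-PAGE, transferred to PVDF, and detected by HRP secondary and chemiluminescence.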

[8] = molecular target: T1, Hypoxia-inducible factor prolyl hydroxylase; assay: Inhibition of PHD in HEK293T cells assessed as increase in HIF1alpha expression at 10 uM under hypoxic condition by Western blot analysis; assay type: cell-based
Outline: (§2)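 HEK-293T cells were treated under hypoxia (1% O2) or normoxia, with or without compound. HIF-1α and PHD levels were read by Western blot: NP-40 lysis, 30 μg protein on 10% SDS-PAGE, PVDF transfer, HRP secondary and chemiluminescence.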

HEK-293T [9] = assay: Effect on PHD2 expression in HEK293T cells at 10 uM under hypoxic condition by Western blot analysis; assay type: ADME, cell-based; details: human; outline: as §2
HEK-293T [10] = assay: Effect on PHD2 expression in HEK293T cells at 10 uM under normoxic condition by Western blot analysis; assay type: ADME, cell-based; details: human; outline: as §2
[11] = molecular target: T1, Hypoxia-inducible factor prolyl hydroxylase; assay: Inhibition of PHD in HEK293T cells assessed as increase in HIF1alpha expression at 10 uM under normoxic condition by Western blot analysis; assay type: cell-based; outline: as §2
[12] = molecular target: T1, Hypoxia-inducible factor prolyl hydroxylase; assay: Inhibition of PHD in HEK293T cells assessed as increase in HIF1alpha expression at 1 to 10 uM after 6 hrs in presence of proteasome inhibitor MG132; assay type: cell-based
Outline: (§3)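 HEK-293T cells were treated for 6 h in the presence of the proteasome inhibitor MG132. Hydroxylated HIF-1α and total HIF-1α were determined by immunoblot: 10% SDS-PAGE, PVDF transfer, HRP/chemiluminescence detection.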

[13] = molecular target: T1, Hypoxia-inducible factor prolyl hydroxylase; assay: Inhibition of PHD in HEK293T cells assessed as reduction in HIF1alpha hydroxylation at 1 to 10 uM after 6 hrs in presence of proteasome inhibitor MG132; assay type: cell-based; outline: as §3
[14] = molecular target: T1, Hypoxia-inducible factor prolyl hydroxylase; assay: Reversible inhibition of PHD (unknown origin) expressed in mouse NIH/3T3 cells harboring HRE-driven luciferase gene assessed as transactivation of HIF1alpha at 5 to 25 uM pretreated for 1 hr followed by compound washout and measured after 6 hrs by luciferase reporter gene assay; assay type: cell-based
Outline: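 NIH-3T3-EPO-Luc cells stably carry an EPO-promoter 3×HRE-luciferase reporter. Cells were pretreated 1 h, then washed or not with PBS and incubated 6 h in complete medium. Lysis was in Tris-phosphate pH 7.8/MgCl2/DTT/Triton buffer and luciferase was read in the lysate. Data are fold induction over untreated cells, means ± SD, n = 3, one-way ANOVA with Tukey's test.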

[15] = molecular target: T1, Hypoxia-inducible factor prolyl hydroxylase; assay: Inhibition of PHD (unknown origin) expressed in mouse NIH/3T3 cells harboring HRE-driven luciferase gene assessed as transactivation of HIF1alpha at 1 to 25 uM after 6 hrs in presence of 50 uM betulinic acid by luciferase reporter gene assay; assay type: cell-based
Outline: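 NIH-3T3-EPO-Luc (3×HRE-luciferase) cells were preincubated 30 min with betulinic acid (50 μM), then treated with compound for 6 h. Cells were washed in PBS and lysed in Tris-phosphate pH 7.8 buffer, and luciferase was measured in the lysate. Data are fold induction over untreated cells, means ± SD, n = 3, one-way ANOVA with Tukey's test.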

T1 sequence (Q96KS0 whole entry, looked up): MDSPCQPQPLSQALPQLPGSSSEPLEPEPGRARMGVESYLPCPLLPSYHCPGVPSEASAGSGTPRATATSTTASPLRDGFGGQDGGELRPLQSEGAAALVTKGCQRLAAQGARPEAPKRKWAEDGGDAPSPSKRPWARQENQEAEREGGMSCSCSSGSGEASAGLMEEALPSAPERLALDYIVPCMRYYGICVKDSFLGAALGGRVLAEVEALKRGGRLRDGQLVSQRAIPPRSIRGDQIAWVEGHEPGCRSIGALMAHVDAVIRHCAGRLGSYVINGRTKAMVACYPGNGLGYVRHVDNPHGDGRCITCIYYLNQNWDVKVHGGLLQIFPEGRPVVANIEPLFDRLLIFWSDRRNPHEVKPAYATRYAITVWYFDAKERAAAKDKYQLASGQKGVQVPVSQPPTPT
T1 sequence (Q9GZT9 whole entry, looked up): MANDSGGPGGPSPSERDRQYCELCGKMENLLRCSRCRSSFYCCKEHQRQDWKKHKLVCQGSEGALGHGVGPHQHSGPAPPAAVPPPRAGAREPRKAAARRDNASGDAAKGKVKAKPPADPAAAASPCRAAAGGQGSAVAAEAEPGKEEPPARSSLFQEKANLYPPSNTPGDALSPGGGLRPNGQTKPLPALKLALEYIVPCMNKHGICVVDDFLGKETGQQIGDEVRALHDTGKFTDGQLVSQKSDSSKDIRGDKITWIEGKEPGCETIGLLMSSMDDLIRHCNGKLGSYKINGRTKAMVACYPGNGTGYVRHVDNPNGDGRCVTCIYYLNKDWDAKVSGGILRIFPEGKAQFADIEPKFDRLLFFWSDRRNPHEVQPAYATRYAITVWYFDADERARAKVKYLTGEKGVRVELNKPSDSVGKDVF
T1 sequence (Q9H6Z9 whole entry, looked up): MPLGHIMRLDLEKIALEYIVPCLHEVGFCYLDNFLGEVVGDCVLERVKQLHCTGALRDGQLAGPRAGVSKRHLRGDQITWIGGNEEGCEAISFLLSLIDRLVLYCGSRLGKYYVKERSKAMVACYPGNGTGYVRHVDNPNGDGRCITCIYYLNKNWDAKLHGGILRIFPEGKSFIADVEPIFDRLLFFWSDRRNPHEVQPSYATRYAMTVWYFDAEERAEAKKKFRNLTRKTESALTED
T1 sequence (Q9NXG6 whole entry, looked up): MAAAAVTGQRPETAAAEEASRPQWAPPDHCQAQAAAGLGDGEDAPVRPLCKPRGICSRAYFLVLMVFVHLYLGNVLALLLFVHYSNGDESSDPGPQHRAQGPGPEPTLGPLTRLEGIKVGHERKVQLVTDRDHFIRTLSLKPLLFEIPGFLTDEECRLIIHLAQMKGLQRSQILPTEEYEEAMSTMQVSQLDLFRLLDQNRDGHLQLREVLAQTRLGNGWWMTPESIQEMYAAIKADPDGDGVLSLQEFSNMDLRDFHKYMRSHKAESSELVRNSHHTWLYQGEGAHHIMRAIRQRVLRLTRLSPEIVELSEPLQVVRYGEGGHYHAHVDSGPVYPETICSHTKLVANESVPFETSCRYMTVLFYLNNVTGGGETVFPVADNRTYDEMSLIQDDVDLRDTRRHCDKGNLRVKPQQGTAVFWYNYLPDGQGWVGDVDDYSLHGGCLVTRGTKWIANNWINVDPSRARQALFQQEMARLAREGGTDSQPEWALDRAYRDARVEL

Row | Structure (SMILES) | EC50 [1] [µM] | Intrinsic activity [2] | other results
1 | CC1(C)CCC2(C(=O)NO)CC[C@]3(C)C(=CC[C@@H]4[C@@]5(C)CC=CC(C)(C)[C@@H]5CC[C@]43C)[C@@H]2C1 (single isomer, unassigned) | 5 | 0.16 | –
2 | C=C(C)[C@@H]1CC[C@]2(C(=O)O)CC[C@]3(C)C(CC[C@@H]4[C@@]5(C)CC[C@H](OC(=O)CC(C)(C)C(=O)O)C(C)(C)[C@@H]5CC[C@]43C)[C@H]12 (some centres undefined) | > 50 | – | –
3 | CC1(C)CC[C@]2(C(=O)O)CC[C@]3(C)C(=CC[C@@H]4[C@@]5(C)C[C@@H](O)[C@H](O)C(C)(C)[C@@H]5CC[C@]43C)[C@@H]2C1 [MASLINIC ACID] | > 50 | – | –
4 | CC1(C)CC[C@]2(C(=O)NO)CC[C@]3(C)C(=CC(=O)[C@@H]4[C@@]5(C)CC[C@H](O)C(C)(C)[C@@H]5CC[C@]43C)[C@@H]2C1 | 11.4 | 0.15 | –
5 | C=C(C)[C@@H]1CC[C@]2(C(=O)O)CC[C@]3(C)[C@H](CC[C@@H]4[C@@]5(C)CC[C@H](O)C(C)(C)[C@@H]5CC[C@]43C)[C@@H]12 [BETULINIC ACID] | > 50 | – | –
6 | CC1(C)CCC2(C(=O)NO)CC[C@]3(C)C(=CC[C@@H]4[C@@]5(C)CC/C(=N\O)C(C)(C)[C@@H]5CC[C@]43C)[C@@H]2C1 (single isomer, unassigned) | 3.8 | 0.43 | –
7 | CC1(C)CC[C@]2(C(=O)NO)CC[C@]3(C)C(=CC[C@@H]4[C@@]5(C)C[C@@H](O)[C@H](O)C(C)(C)[C@@H]5CC[C@]43C)[C@@H]2C1 | 7.1 | 0.1 | –
8 | C=C(C)[C@@H]1CC[C@]2(C)[C@H](CC=C3[C@@H]4CC(C)(C)CC[C@]4(C(=O)OC)CC[C@]32C)[C@@]1(C)CCC(=O)NO | 7.5 | 1.19 | –
9 | C[C@H]1[C@H](C)CC[C@]2(C(=O)O)CC[C@]3(C)C(=CC[C@@H]4[C@@]5(C)CC[C@H](O)C(C)(C)[C@@H]5CC[C@]43C)[C@H]12 [URSOLIC ACID] | > 50 | – | –
10 | CC1(C)CC[C@]2(C(=O)O)CC[C@]3(C)C(=CC[C@@H]4[C@@]5(C)CC[C@H](O)C(C)(C)[C@@H]5CC[C@]43C)[C@@H]2C1 [OLEANOLIC_ACID] | > 50 | – | –
11 | CC1(C)CCC2(C(=O)O)CC[C@]3(C)C(=CC(=O)[C@@H]4[C@@]5(C)CC[C@H](O)C(C)(C)[C@@H]5CC[C@]43C)[C@@H]2C1 (single isomer, unassigned) | > 50 | – | –
12 | C=C(C)[C@@H]1CC[C@]2(C(=O)NO)CC[C@]3(C)C(CC[C@@H]4[C@@]5(C)CC=CC(C)(C)[C@@H]5CC[C@]43C)[C@H]12 (some centres undefined) | 3.2 | 0.48 | –
13 | C[C@H]1[C@H](C)CC[C@]2(C(=O)NO)CC[C@]3(C)C(=CC[C@@H]4[C@@]5(C)CC/C(=N\O)C(C)(C)[C@@H]5CC[C@]43C)[C@H]12 | 8.9 | 0.1 | –
14 | CC1(C)CCC2(C(=O)NO)CC[C@]3(C)C(=CC[C@@H]4[C@@]5(C)CC[C@H](O)C(C)(C)[C@@H]5CC[C@]43C)[C@@H]2C1 (single isomer, unassigned) | 16.4 | 0.39 | –
15 | C=C(C)[C@@H]1CC[C@]2(C(=O)NO)CC[C@]3(C)C(CC[C@@H]4[C@@]5(C)CC/C(=N\O)C(C)(C)[C@@H]5CC[C@]43C)[C@@H]12 (some centres undefined) | 6.8 | 0.31 | –
16 | C[C@H]1[C@H](C)CC[C@]2(C(=O)NO)CC[C@]3(C)C(=CC[C@@H]4[C@@]5(C)CC[C@H](O)C(C)(C)[C@@H]5CC[C@]43C)[C@H]12 | 7.7 | 0.17 | –
17 | C=C(C)[C@@H]1CC[C@]2(C(=O)NO)CC[C@]3(C)C(CC[C@@H]4[C@@]5(C)Cc6cn[nH]c6C(C)(C)[C@@H]5CC[C@]43C)[C@H]12 (some centres undefined) | 2.4 | 0.34 | –
18 | CC1(C)CC[C@]2(C(=O)NO)CC[C@]3(C)C(=CC[C@@H]4[C@@]5(C)CCC(=O)OC(C)(C)[C@@H]5CC[C@]43C)[C@@H]2C1 | 5.8 | 2.2 | –
19 | CC1(C)[C@@H](O)CC[C@]2(C)[C@H]3C(=O)C=C4[C@@H]5C[C@@](C)(C(=O)O)CC[C@]5(C)CC[C@@]4(C)[C@]3(C)CC[C@@H]12 [ENOXOLONE] | > 50 | – | –
20 | C=C(C)[C@@H]1CC[C@]2(C(=O)NO)CC[C@]3(C)C(CC[C@@H]4[C@@]5(C)Cc6cnoc6C(C)(C)[C@@H]5CC[C@]43C)[C@H]12 (some centres undefined) | 2.6 | 0.55 | –
21 | C=C(C)[C@@H]1CC[C@]2(C(=O)NO)CC[C@]3(C)C(CC[C@@H]4[C@@]5(C)CC[C@H](O)C(C)(C)[C@@H]5CC[C@]43C)[C@@H]12 (some centres undefined) | 4.8 | 0.36 | inhibition [3]: Active; Activity (HEK-293T [4]): Non-Toxic; Activity (HEK-293T [5]): Non-Toxic; Activity (HEK-293T [6]): Non-Toxic; inhibition [7]: Active; inhibition [8]: Active; Activity (HEK-293T [9]): Non-Toxic; Activity (HEK-293T [10]): Non-Toxic; inhibition [11]: Active; inhibition [12]: Active; inhibition [13]: Active; inhibition [14]: Active; inhibition [15]: inactive
22 | CC1(C)[C@@H](O)CC[C@]2(C)[C@H]3C(=O)C=C4[C@@H]5C[C@@](C)(C(=O)NO)CC[C@]5(C)CC[C@@]4(C)[C@]3(C)CC[C@@H]12 | > 50 | – | –
